Test results reported in ChEMBL document CHEMBL3576832, “First Crystal Structures of Mycobacterium tuberculosis 6-Oxopurine Phosphoribosyltransferase: Complexes with GMP and Pyrophosphate and with Acyclic Nucleoside Phosphonates Whose Prodrugs Have Antituberculosis Activity” (J Med Chem, 2015).

Columns and labels:
[1] = tested on: Mycobacterium tuberculosis; assay: Antimycobacterial activity against Mycobacterium tuberculosis H37Rv […] assessed as inhibition of microbial growth incubated for 5 days by resazurin reduction microplate assay; type: functional; conditions: 120 h
How it was run: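 H37Rv grown in 7H9 with OADC, 0.5% glycerol, 0.02% tyloxapol at 37 °C to mid-exponential phase (OD600 0.4−0.8), diluted to OD600 0.001 (~2 × 10^4 CFU/mL) in 7H9S with 0.5% DMSO; serially diluted compounds; 5 days at 37 °C, then resazurin plus Tween 80; fluorescence (ex 530/em 580 nm) read 30 h later; MIC50 from signal relative to no-inhibitor minus no-bacteria controls.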

[2] = Selectivity index, ratio of CC50 for human A549 cells to MIC50 for Mycobacterium tuberculosis H37Rv […]; type: functional
How it was run: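 Selectivity index computed as CC50 in A549 cells divided by MIC50 against H37Rv.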

[3] = Cytotoxicity against human A549 cells assessed as inhibition of cell proliferation incubated for 4 days by Coulter counter based assay
How it was run: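 A549 cells seeded at 7500 per well; serially diluted compounds added 24 h later; 4 days at 37 °C; cells trypsinized and counted by Coulter Counter; CC50 (50% proliferation vs untreated) obtained by extrapolation; mean ± SEM of two or three independent tests.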

[4] = molecular target: T1, Hypoxanthine-guanine phosphoribosyltransferase (Homo sapiens, UniProt P00492); assay: Inhibition of human HGPRT
T1 sequence (P00492 whole entry): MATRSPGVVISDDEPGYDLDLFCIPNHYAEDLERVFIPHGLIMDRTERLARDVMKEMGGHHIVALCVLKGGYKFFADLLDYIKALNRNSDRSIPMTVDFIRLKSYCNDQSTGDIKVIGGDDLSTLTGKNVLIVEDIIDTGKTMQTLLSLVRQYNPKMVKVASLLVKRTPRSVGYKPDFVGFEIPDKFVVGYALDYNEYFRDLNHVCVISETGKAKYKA

[5] = Selectivity index, ratio of Ki for human HGPRT to Ki for N-terminal hexa-histidine tagged Mycobacterium tuberculosis HGPRT
[6] = Inhibition of N-terminal hexa-histidine tagged Mycobacterium tuberculosis HGPRT expressed in Escherichia coli BL-21(DE3) using PRib-PP substrate and guanine
[7] = Inhibition of Escherichia coli HGPRT
[8] = Inhibition of Mycobacterium tuberculosis HGPRT
[9] = tested on: Mycobacterium tuberculosis; assay: Potency index, ratio of Ki for GMP to Ki for compound against N-terminal hexa-histidine tagged Mycobacterium tuberculosis HGPRT expressed in Escherichia coli BL-21(DE3) using PRib-PP substrate and guanine

| Structure (SMILES) | MIC50 [1] [µM] | Selectivity Index [2] | Ki [4] [µM] | Ki [6] [µM] | also measured |
| --- | --- | --- | --- | --- | --- |
| CCOC(=O)[C@H](Cc1ccccc1)NP(=O)(CCN(CCN(CCP(=O)(N[C@@H](Cc1ccccc1)C(=O)OCC)N[C@@H](Cc1ccccc1)C(=O)OCC)CCP(=O)(N[C@@H](Cc1ccccc1)C(=O)OCC)N[C@@H](Cc1ccccc1)C(=O)OCC)CCn1cnc2c(=O)[nH]c(N)nc21)N[C@@H](Cc1ccccc1)C(=O)OCC | 4.5 | >67 |  |  | CC50 at 96 h [3]: > 300 µM |
| CCOC(=O)[C@H](Cc1ccccc1)NP(=O)(COCC(COCP(=O)(N[C@@H](Cc1ccccc1)C(=O)OCC)N[C@@H](Cc1ccccc1)C(=O)OCC)Cn1cnc2c(=O)[nH]c(N)nc21)N[C@@H](Cc1ccccc1)C(=O)OCC | 11 | >27 |  |  |  |
| CCOC(=O)[C@H](Cc1ccccc1)NP(=O)(CCN(CCO)CCN(CCn1cnc2c(=O)[nH]c(N)nc21)CCP(=O)(N[C@@H](Cc1ccccc1)C(=O)OCC)N[C@@H](Cc1ccccc1)C(=O)OCC)N[C@@H](Cc1ccccc1)C(=O)OCC | 4.5 | >43 |  |  | CC50 at 96 h [3]: 193 µM |
| Nc1nc2c(ncn2CCN(CCN(CCCO)CCP(=O)(O)O)CCP(=O)(O)O)c(=O)[nH]1 |  |  | 0.04 | 15.9 | Ratio Ki [5]: 400 |
| O=c1[nH]cnc2c1ncn2CC(COCP(=O)(O)O)COCP(=O)(O)O |  |  |  | 7.7 |  |
| Nc1nc2c(ncn2CCN(CCN(CCP(=O)(O)O)CCP(=O)(O)O)CCP(=O)(O)O)c(=O)[nH]1 |  |  | 0.03 | 1.6 |  |
| O=c1[nH]cnc2c1ncn2CCN(CCN(CCP(=O)(O)O)CCP(=O)(O)O)CCP(=O)(O)O |  |  | 0.01 | 1.13 |  |
| Nc1nc2c(ncn2CCN(CCN(CCO)CCP(=O)(O)O)CCP(=O)(O)O)c(=O)[nH]1 |  |  | 0.03 | 1.6 |  |
| O=c1[nH]cnc2c1ncn2CCOCCP(=O)(O)O |  |  |  | 18 |  |
| Nc1nc2c(ncn2[C@@H]2O[C@H](COP(=O)(O)O)[C@@H](O)[C@H]2O)c(=O)[nH]1 |  |  |  |  | Ki [7]: 526 µM; Ki [8]: 20 µM |
| CCOC(=O)[C@H](Cc1ccccc1)NP(=O)(CCN(CCO)CCN(CCn1cnc2c(=O)[nH]cnc21)CCP(=O)(N[C@@H](Cc1ccccc1)C(=O)OCC)N[C@@H](Cc1ccccc1)C(=O)OCC)N[C@@H](Cc1ccccc1)C(=O)OCC | 8 | >19.5 |  |  | CC50 at 96 h [3]: 156 µM |
| CCOC(=O)[C@H](Cc1ccccc1)NP(=O)(CCOCC(Cn1cnc2c(=O)[nH]c(N)nc21)OCCP(=O)(N[C@@H](Cc1ccccc1)C(=O)OCC)N[C@@H](Cc1ccccc1)C(=O)OCC)N[C@@H](Cc1ccccc1)C(=O)OCC (stereo partly drawn) | 9 | >11 |  |  |  |
| O=c1[nH]cnc2c1ncn2CCN(CCN(CCCO)CCP(=O)(O)O)CCP(=O)(O)O |  |  | 1.64 | 22.7 | Ratio Ki [5]: 14 |
| Nc1nc2c(ncn2CCOCCP(=O)(O)O)c(=O)[nH]1 |  |  |  | 1.76 |  |
| O=c1[nH]cnc2c1ncn2CCN(CCN(CCO)CCP(=O)(O)O)CCP(=O)(O)O |  |  | 0.5 | 22.5 |  |
| Nc1nc2c(ncn2CCN(CCOCCP(=O)(O)O)CCP(=O)(O)O)c(=O)[nH]1 |  |  |  | 1.4 |  |
| Nc1nc2c(ncn2CC(COCCP(=O)(O)O)OCCP(=O)(O)O)c(=O)[nH]1 (stereo not drawn) |  |  |  | 0.69 | Ratio Ki [9]: 28 |
| CCOC(=O)[C@H](Cc1ccccc1)NP(=O)(COCC(COCP(=O)(N[C@@H](Cc1ccccc1)C(=O)OCC)N[C@@H](Cc1ccccc1)C(=O)OCC)Cn1cnc2c(=O)[nH]cnc21)N[C@@H](Cc1ccccc1)C(=O)OCC | 7.5 | >13 |  |  |  |
| Nc1nc2c(ncn2CC(COCP(=O)(O)O)COCP(=O)(O)O)c(=O)[nH]1 |  |  |  | 0.77 | Ratio Ki [9]: 28 |
| CCOC(=O)[C@H](Cc1ccccc1)NP(=O)(CCN(CCN(CCP(=O)(N[C@@H](Cc1ccccc1)C(=O)OCC)N[C@@H](Cc1ccccc1)C(=O)OCC)CCP(=O)(N[C@@H](Cc1ccccc1)C(=O)OCC)N[C@@H](Cc1ccccc1)C(=O)OCC)CCn1cnc2c(=O)[nH]cnc21)N[C@@H](Cc1ccccc1)C(=O)OCC | 4.5 | >6 |  |  | CC50 at 96 h [3]: 28 µM |
| CCOC(=O)[C@H](Cc1ccccc1)NP(=O)(CCOCC(Cn1cnc2c(=O)[nH]cnc21)OCCP(=O)(N[C@@H](Cc1ccccc1)C(=O)OCC)N[C@@H](Cc1ccccc1)C(=O)OCC)N[C@@H](Cc1ccccc1)C(=O)OCC (stereo partly drawn) | 15 | >6 |  |  | CC50 at 96 h [3]: 90 µM |
| O=c1[nH]cnc2c1ncn2CC(COCCP(=O)(O)O)OCCP(=O)(O)O (stereo not drawn) |  |  | 4 | > 50 |  |
| O=c1[nH]cnc2c1ncn2CCN(CCOCCP(=O)(O)O)CCP(=O)(O)O |  |  |  | > 50 |  |
